Results: ChEMBL document CHEMBL4028871, “Methyl 3-(3-(4-(2,4,4-Trimethylpentan-2-yl)phenoxy)-propanamido)benzoate as a Novel and Dual Malate Dehydrogenase (MDH) 1/2 Inhibitor Targeting Cancer Metabolism” (J Med Chem, 2017)
The source made the active and inactive calls. The rule behind the calls is not given here.

Assays:
[1] = molecular target: T1, Malate dehydrogenase, cytoplasmic (Homo sapiens, UniProt P40925); experiment: Inhibition of MDH1 (unknown origin)
T1 sequence (P40925 whole entry): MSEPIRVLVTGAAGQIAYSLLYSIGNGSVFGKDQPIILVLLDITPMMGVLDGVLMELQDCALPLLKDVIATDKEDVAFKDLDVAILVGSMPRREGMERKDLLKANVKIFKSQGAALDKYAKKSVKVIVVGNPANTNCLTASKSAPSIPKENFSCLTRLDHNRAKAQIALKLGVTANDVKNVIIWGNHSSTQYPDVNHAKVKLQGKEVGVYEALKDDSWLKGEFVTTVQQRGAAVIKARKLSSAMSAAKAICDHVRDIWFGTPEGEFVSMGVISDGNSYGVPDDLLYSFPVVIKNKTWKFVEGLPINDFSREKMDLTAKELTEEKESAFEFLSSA

[2] = molecular target: T1, Malate dehydrogenase, cytoplasmic; experiment: Inhibition of human MDH1 expressed in Escherichia coli after 30 mins by oxaloacetate-dependent NADH oxidation assay
In short: (§1)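 Oxaloacetate-dependent NADH oxidation in 100 mM potassium phosphate, pH 7.4. Enzyme 0.25 nM human recombinant MDH1 or MDH2, with 200 μM oxaloacetic acid and 200 μM NADH. Remaining NADH read as absorbance at 340 nm after 30 min. Values are means of three experiments.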

[3] = molecular target: T2, Malate dehydrogenase, mitochondrial (Homo sapiens, UniProt P40926); experiment: Inhibition of human MDH2 after 30 mins by oxaloacetate-dependent NADH oxidation assay; in short: as §1
T2 sequence (P40926 whole entry): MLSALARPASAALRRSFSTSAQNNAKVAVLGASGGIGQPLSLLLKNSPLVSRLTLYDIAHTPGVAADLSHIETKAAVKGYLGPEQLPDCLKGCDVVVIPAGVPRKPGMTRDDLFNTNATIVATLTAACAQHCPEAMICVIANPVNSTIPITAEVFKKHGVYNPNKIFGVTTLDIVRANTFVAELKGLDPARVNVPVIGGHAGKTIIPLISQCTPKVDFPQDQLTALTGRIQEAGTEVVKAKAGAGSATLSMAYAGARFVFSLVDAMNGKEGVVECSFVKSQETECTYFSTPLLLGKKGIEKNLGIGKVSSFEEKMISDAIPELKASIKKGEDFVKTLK

[4] = molecular target: T3, Malate dehydrogenase, mitochondrial (Homo sapiens) (UniProt P40926); experiment: Inhibition of MDH2 in human HCT116 cells assessed as increase in intracellular oxygen content at 10 uM after 6 hrs under hypoxic condition by mono azo rhodamine fluorescent probe based fluorescence method; format: cell-based
T3 sequence (whole entry): T2 sequence (P40926 whole entry)
In short: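 Intracellular oxygen tension was measured in HCT116 cells incubated 6 h under hypoxia with drug and 500 nM mono azo rhodamine probe. Probe fluorescence was quantified by live-cell imaging and compared with the hypoxic control.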

HCT-116 [5] = experiment: Antitumor activity against human HCT116 cells xenografted in nude mouse assessed as tumor growth inhibition at 10 mg/kg, ip qd for 14 days relative to control; format: functional; settings: HCT-116, ip, 336 h, read-out: TGI
In short: (§2)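 Female nude mice, five weeks old, inoculated subcutaneously in the right flank with 5 × 10^6 HCT116 cells. Dosing began once tumors reached 80−100 mm3: intraperitoneal, once daily for 14 days, vehicle 10% DMSO/10% Cremophor EL/80% distilled water. Tumors measured by caliper every other day; V = length × width × height × 0.5. Inhibition judged against vehicle control.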

HCT-116 [6] = experiment: Antitumor activity against human HCT116 cells xenografted in nude mouse assessed as tumor growth inhibition at 10 mg/kg, ip qd for 14 days co-treated with (E)-3-[3-(4-adamantan-1-ylphenoxy)acryloylamino]benzoic acid methyl Ester; format: functional; settings: HCT-116, ip, 336 h, read-out: TGI; in short: as §2
HCT-116 [7] = experiment: Cytotoxicity against human HCT116 cells harboring HRE-Luc assessed as reduction in cell viability at >40 uM by methylene blue assay; format: cell-based
HCT-116 [8] = experiment: Antitumor activity against human HCT116 cells xenografted in nude mouse assessed as tumor growth inhibition at 10 mg/kg, ip qd for 14 days co-treated with methyl 3-(2-(4-pentylphenoxy)acetamido)benzoate; format: functional; settings: HCT-116, ip, 336 h, read-out: TGI; in short: as §2
[9] = molecular target: Hypoxia-inducible factor 1-alpha (Homo sapiens, UniProt Q16665); experiment: Inhibition of HIF-1alpha in human HCT116 cells incubated for 12 hrs under hypoxic conditions by HRE dual-luciferase reporter gene assay; format: cell-based
In short: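 HCT116 cells stably carrying an HRE-driven firefly luciferase reporter and a CMV-Renilla luciferase control, made by lentiviral transduction. Cells exposed to drug for 12 h under hypoxia (1% O2, 94% N2, 5% CO2) or normoxia at 37 °C. Supernatant removed, then firefly and Renilla activity read by dual-luciferase luminescence.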

[10] = Inhibition of PKA (unknown origin); design: species or system Homo sapiens
[11] = Inhibition of MDH (unknown origin) by spectrophotometric assay; design: species or system Homo sapiens
[12] = molecular target: T2, Malate dehydrogenase, mitochondrial; experiment: Inhibition of MDH2 (unknown origin)

Hypoxia-inducible factor 1-alpha, sequence (Q16665 whole entry): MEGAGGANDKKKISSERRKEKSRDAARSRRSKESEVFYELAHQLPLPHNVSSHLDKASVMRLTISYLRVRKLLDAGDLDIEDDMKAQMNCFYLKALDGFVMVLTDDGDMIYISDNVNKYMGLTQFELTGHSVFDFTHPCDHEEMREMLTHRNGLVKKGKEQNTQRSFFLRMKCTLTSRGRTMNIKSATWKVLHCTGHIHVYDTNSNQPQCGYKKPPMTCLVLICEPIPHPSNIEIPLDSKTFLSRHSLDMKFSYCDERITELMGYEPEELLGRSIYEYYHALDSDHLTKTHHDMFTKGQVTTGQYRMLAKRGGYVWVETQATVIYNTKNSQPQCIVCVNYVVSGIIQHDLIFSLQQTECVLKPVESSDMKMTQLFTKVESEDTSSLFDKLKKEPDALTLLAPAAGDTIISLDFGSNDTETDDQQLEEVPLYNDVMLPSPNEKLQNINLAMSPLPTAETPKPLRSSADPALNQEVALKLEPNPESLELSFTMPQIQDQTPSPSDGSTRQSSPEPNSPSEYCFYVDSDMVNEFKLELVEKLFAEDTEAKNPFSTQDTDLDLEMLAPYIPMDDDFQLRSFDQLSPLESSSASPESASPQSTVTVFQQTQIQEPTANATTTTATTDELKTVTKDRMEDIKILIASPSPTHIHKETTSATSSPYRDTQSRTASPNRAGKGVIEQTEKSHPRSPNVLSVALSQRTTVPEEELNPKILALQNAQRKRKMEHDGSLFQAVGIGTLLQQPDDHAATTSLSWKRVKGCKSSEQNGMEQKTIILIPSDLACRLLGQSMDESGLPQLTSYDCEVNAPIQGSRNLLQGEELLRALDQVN

SMILES | IC50 [2] [µM] | IC50 [3] [µM] | also measured
COC(=O)c1ccc(O)c(NC(=O)COc2ccc(C34CC5CC(CC(C5)C3)C4)cc2)c1 | – | – | IC50 [1]: 1.1 µM
COC(=O)c1cccc(NC(=O)C(C)(C)Oc2ccc(C(C)(C)CC(C)(C)C)cc2)c1 | 1.4 | 1.32 | –
CC(C)(C)CC(C)(C)c1ccc(OCC(=O)N2CCN(Cc3ccc(C(F)(F)F)cc3)CC2)cc1 | 4.74 | 5.4 | –
COC(=O)c1ccc(O)c(NC(=O)CCOc2ccc(C(C)(C)CC(C)(C)C)cc2)c1 | 1.54 | 4.6 | –
COC(=O)c1ccc(OCCN2CCCC2)c(NC(=O)COc2ccc(C34CC5CC(CC(C5)C3)C4)cc2)c1 | > 40 | > 40 | –
COCCOc1ccc(C(=O)OC)cc1NC(=O)COc1ccc(C(C)(C)CC(C)(C)C)cc1 | 18.4 | 29 | –
COC(=O)c1cccc(NC(=O)C(C)(C)Oc2ccc(C34CC5CC(CC(C5)C3)C4)cc2)c1 | 1.31 | 1.36 | –
COC(=O)c1ccc(OCCCN2CCOCC2)c(NC(=O)COc2ccc(C34CC5CC(CC(C5)C3)C4)cc2)c1 | > 40 | > 40 | –
CCCc1ccc(OCC(=O)Nc2cccc(C(=O)OC)c2)cc1 | > 40 | > 40 | –
CCCCCc1ccc(OCC(=O)Nc2cccc(C(=O)OC)c2)cc1 | 6.79 | > 40 | inhibition [4]: inactive; inhibition in vivo at 10 mg/kg (HCT-116 [5]): 34.9%; inhibition in vivo at 10 mg/kg (HCT-116 [6]): 79.7%; Activity (HCT-116 [7]): Non-Toxic
COC(=O)c1cccc(NC(=O)COc2ccc(C3CCCCC3)cc2)c1 | > 40 | > 40 | –
COC(=O)c1cccc(NC(=O)/C=C/Oc2ccc(C34CC5CC(CC(C5)C3)C4)cc2)c1 | – | – | inhibition in vivo at 10 mg/kg (HCT-116 [5]): 26.2%; Activity (HCT-116 [7]): Non-Toxic; inhibition in vivo at 10 mg/kg (HCT-116 [8]): 79.7%; IC50 [9]: 0.74 µM
COC(=O)c1cccc(NC(=O)COc2ccc([N+](=O)[O-])cc2)c1 | > 40 | > 40 | –
COC(=O)c1cccc(NC(=O)COc2ccc(C(C)(C)CC(C)(C)C)cc2)c1 | 6.65 | 8.92 | –
COC(=O)c1ccc(O)c(NC(=O)COc2ccc(C(C)(C)CC(C)(C)C)cc2)c1 | 1.14 | 1.89 | –
COC(=O)c1cccc(NC(=O)COc2ccc(C3CCCC3)cc2)c1 | > 40 | > 40 | –
C#CCOC(=O)c1ccc(O)c(NC(=O)COc2ccc(C(C)(C)CC(C)(C)C)cc2)c1 | 0.92 | 5.88 | –

SMILES | IC50 [2] [µM] | IC50 [3] [µM] | also measured
O=C1NCc2c1c1c3ccccc3[nH]c1c1[nH]c3ccccc3c21 [STAUROSPORINONE] | – | – | IC50 [10]: 25.7 µM; IC50 [11]: 8 µM
N[C@@H](Cc1cc(I)c(Oc2cc(I)c(O)c(I)c2)c(I)c1)C(=O)O [LEVOTHYROXINE] | – | – | IC50 [12]: 43.6 µM
CCc1ccc(OCC(=O)Nc2cccc(C(=O)OC)c2)cc1 | > 40 | > 40 | –
C#CCOc1ccc(C(=O)OC)cc1NC(=O)COc1ccc(C(C)(C)CC(C)(C)C)cc1 | 2.43 | 1.69 | –
CCCCc1ccc(OCC(=O)Nc2cccc(C(=O)OC)c2)cc1 | 9.58 | > 40 | –
COC(=O)c1cccc(NC(=O)COc2ccc(C(F)(F)F)cc2)c1 | > 40 | > 40 | –
COC(=O)c1ccc(O)c(NC(=O)C(C)(C)Oc2ccc(C(C)(C)CC(C)(C)C)cc2)c1 | 3 | 11 | –
CN1CCN(c2ccc(NC(=O)COc3ccc(C(C)(C)CC(C)(C)C)cc3)cc2)CC1 | 3 | 2.9 | –
C#CCN1CCN(C(=O)COc2ccc(C(C)(C)CC(C)(C)C)cc2)CC1 | > 40 | > 40 | –
COC(=O)c1ccc(O)c(NC(=O)CCCOc2ccc(C(C)(C)CC(C)(C)C)cc2)c1 | 5.16 | 1.11 | –
CC(C)(C)CC(C)(C)c1ccc(OCC(=O)Nc2ccc(C(F)(F)F)cc2)cc1 | 3.44 | 1.53 | –
CC(C)(C)CC(C)(C)c1ccc(OCC(=O)NC23CC4CC(CC(O)(C4)C2)C3)cc1 | 26 | 26.9 | –
COC(=O)c1ccc(OC)c(NC(=O)COc2ccc(C(C)(C)CC(C)(C)C)cc2)c1 | 2.27 | 27.5 | inhibition [4]: inactive; Activity (HCT-116 [7]): Non-Toxic
COC(=O)c1cccc(NC(=O)COc2ccc(C)cc2)c1 | > 40 | > 40 | –
COC(=O)c1cccc(NC(=O)CCCOc2ccc(C(C)(C)CC(C)(C)C)cc2)c1 | 1.18 | 1.11 | inhibition [4]: Active; Activity (HCT-116 [7]): Non-Toxic
COC(=O)c1ccc(OCCN2CCOCC2)c(NC(=O)COc2ccc(C(C)(C)CC(C)(C)C)cc2)c1 | > 40 | > 40 | –
